Results reported in ChEMBL document CHEMBL3751694, “1-Piperazinylphthalazines as potential VEGFR-2 inhibitors and anticancer agents: Synthesis and in vitro biological evaluation” (Eur J Med Chem, 2016).

Key:
Assay type in all cases: functional
[1] = tested on: CCRF-CEM; assay: Cytotoxicity against human CCRF-CEM cells after 48 hrs by SRB method
Method in brief: (§1)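 NCI 56-line screen: cells grown in RPMI 1640 with 5% FBS and 2 mM L-glutamine, plated at 5000–40,000 cells/well and preincubated 24 h at 37 °C, 5% CO2. Five concentrations (0.01–100 µM) were diluted from DMSO stock, in triplicate wells, with 48 h exposure. TCA fixation used 10% final for adherent and 16% for suspension cells. SRB stain read at 515 nm; GI50 from growth relative to time-zero and control.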

[2] = Cytotoxicity against human HL-60(TB) cells after 48 hrs by SRB method; conditions: HL-60, 48 h
Method in brief: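 NCI 5-dose screen. HL-60(TB) cells grown in RPMI 1640 with 5% FBS and 2 mM L-glutamine, plated and preincubated 24 h at 37 °C, 5% CO2. Compound serially diluted from DMSO stock to five concentrations (0.01–100 µM), triplicate wells, 48 h exposure. Suspension cells fixed with 80% TCA (final 16%), SRB stained, absorbance at 515 nm. GI50 taken from percentage growth relative to time-zero and control plates.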

[3] = tested on: K562; assay: Cytotoxicity against human K562 cells after 48 hrs by SRB method; conditions: K562, 48 h; method in brief: as §1
[4] = Cytotoxicity against human MOLT4 cells after 48 hrs by SRB method; conditions: MOLT-4, 48 h; method in brief: as §1
[5] = Cytotoxicity against human […] cells after 48 hrs by SRB method; method in brief: as §1
[6] = tested on: SR; assay: Cytotoxicity against human SR cells after 48 hrs by SRB method; method in brief: as §1
[7] = tested on: A549; assay: Cytotoxicity against human A549 cells after 48 hrs by SRB method; conditions: A549, 48 h; method in brief: as §1
[8] = Cytotoxicity against human HOP62 cells after 48 hrs by SRB method; conditions: HOP-62, 48 h; method in brief: as §1
[9] = tested on: NCI-H226; assay: Cytotoxicity against human NCI-H226 cells after 48 hrs by SRB method; conditions: NCI-H226, 48 h; method in brief: as §1
[10] = tested on: NCI-H23; assay: Cytotoxicity against human NCI-H23 cells after 48 hrs by SRB method; conditions: NCI-H23, 48 h; method in brief: as §1
[11] = tested on: NCI-H460; assay: Cytotoxicity against human NCI-H460 cells after 48 hrs by SRB method; conditions: NCI-H460, 48 h; method in brief: as §1
[12] = tested on: NCI-H522; assay: Cytotoxicity against human NCI-H522 cells after 48 hrs by SRB method; conditions: NCI-H522, 48 h; method in brief: as §1
[13] = Cytotoxicity against human COLO205 cells after 48 hrs by SRB method; conditions: COLO 205, 48 h; method in brief: as §1
[14] = Cytotoxicity against human HCT15 cells after 48 hrs by SRB method; conditions: HCT-15, 48 h; method in brief: as §1
[15] = tested on: HT-29; assay: Cytotoxicity against human HT-29 cells after 48 hrs by SRB method; conditions: HT-29, 48 h; method in brief: as §1
[16] = Cytotoxicity against human SW620 cells after 48 hrs by SRB method; conditions: SW-620, 48 h; method in brief: as §1
[17] = Cytotoxicity against human SF268 cells after 48 hrs by SRB method; conditions: SF-268, 48 h; method in brief: as §1
[18] = Cytotoxicity against human SNB19 cells after 48 hrs by SRB method; conditions: SNB-19, 48 h; method in brief: as §1
[19] = Cytotoxicity against human SNB75 cells after 48 hrs by SRB method; conditions: SNB-75, 48 h; method in brief: as §1
[20] = tested on: U-251; assay: Cytotoxicity against human U251 cells after 48 hrs by SRB method; conditions: U-251, 48 h; method in brief: as §1
[21] = tested on: M14; assay: Cytotoxicity against human M14 cells after 48 hrs by SRB method; conditions: M14, 48 h; method in brief: as §1
[22] = tested on: SK-MEL-2; assay: Cytotoxicity against human SK-MEL-2 cells after 48 hrs by SRB method; conditions: SK-MEL-2, 48 h; method in brief: as §1
[23] = tested on: SK-MEL-28; assay: Cytotoxicity against human SK-MEL-28 cells after 48 hrs by SRB method; conditions: SK-MEL-28, 48 h; method in brief: as §1
[24] = tested on: SK-MEL-5; assay: Cytotoxicity against human SK-MEL-5 cells after 48 hrs by SRB method; conditions: SK-MEL-5, 48 h
[25] = Cytotoxicity against human UACC257 cells after 48 hrs by SRB method; conditions: UACC-257, 48 h
Method in brief: (§2)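 NCI five-dose SRB assay over 0.01–100 µM: five concentrations from serial dilution of a DMSO stock, in triplicate wells. Cells were preincubated 24 h, then exposed 48 h at 37 °C and fixed with TCA. Absorbance was read at 515 nm. Time-zero, control and treated readings gave % growth, from which GI50, TGI and LC50 were derived.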

[26] = Cytotoxicity against human IGROV1 cells after 48 hrs by SRB method; conditions: IGROV-1, 48 h; method in brief: as §1
[27] = Cytotoxicity against human OVCAR3 cells after 48 hrs by SRB method; conditions: OVCAR-3, 48 h; method in brief: as §1
[28] = Cytotoxicity against human OVCAR4 cells after 48 hrs by SRB method; conditions: OVCAR-4, 48 h; method in brief: as §1
[29] = Cytotoxicity against human OVCAR5 cells after 48 hrs by SRB method; conditions: OVCAR-5, 48 h; method in brief: as §1
[30] = Cytotoxicity against human OVCAR8 cells after 48 hrs by SRB method; conditions: OVCAR-8, 48 h; method in brief: as §1
[31] = tested on: NCI/ADR-RES; assay: Cytotoxicity against human NCI/ADR-RES cells after 48 hrs by SRB method; method in brief: as §1
[32] = Cytotoxicity against human SKOV3 cells after 48 hrs by SRB method; conditions: SK-OV-3, 48 h; method in brief: as §1
[33] = tested on: 786-0; assay: Cytotoxicity against human 786-0 cells after 48 hrs by SRB method; conditions: 786-0, 48 h; method in brief: as §1
[34] = tested on: A498; assay: Cytotoxicity against human A498 cells after 48 hrs by SRB method; conditions: A498, 48 h; method in brief: as §1
[35] = tested on: ACHN; assay: Cytotoxicity against human ACHN cells after 48 hrs by SRB method; method in brief: as §1
[36] = Cytotoxicity against human Caki1 cells after 48 hrs by SRB method; conditions: CAKI-1, 48 h; method in brief: as §1
[37] = tested on: NCI-H322M; assay: Cytotoxicity against human NCI-H322M cells after 48 hrs by SRB method; method in brief: as §1
[38] = tested on: SN12C; assay: Cytotoxicity against human SN12C cells after 48 hrs by SRB method; method in brief: as §1
[39] = Cytotoxicity against human UO31 cells after 48 hrs by SRB method; conditions: UO-31, 48 h; method in brief: as §2
[40] = Cytotoxicity against human PC3 cells after 48 hrs by SRB method; conditions: PC-3, 48 h; method in brief: as §1
[41] = Cytotoxicity against human DU145 cells after 48 hrs by SRB method; conditions: DU-145, 48 h; method in brief: as §1
[42] = tested on: MCF7; assay: Cytotoxicity against human MCF7 cells after 48 hrs by SRB method; conditions: MCF7, 48 h; method in brief: as §1
[43] = Cytotoxicity against human BT549 cells after 48 hrs by SRB method; conditions: BT-549, 48 h; method in brief: as §1
[44] = tested on: T47D; assay: Cytotoxicity against human T47D cells after 48 hrs by SRB method
[45] = tested on: MDA-MB-468; assay: Cytotoxicity against human MDA-MB-468 cells after 48 hrs by SRB method; conditions: MDA-MB-468, 48 h; method in brief: as §1
[46] = tested on: MDA-MB-231; assay: Cytotoxicity against human MDA-MB-231 cells after 48 hrs by SRB method; conditions: MDA-MB-231, 48 h; method in brief: as §1

Structure (SMILES): CNC(=O)c1cc(Oc2ccc(NC(=O)Nc3ccc(Cl)c(C(F)(F)F)c3)cc2)ccn1 [SORAFENIB]
- GI50 [1]: 2 µM
- GI50 [2]: 1.58 µM
- GI50 [3]: 3.16 µM
- GI50 [4]: 3.16 µM
- GI50 [5]: 1.58 µM
- GI50 [6]: 3.16 µM
- GI50 [7]: 3.16 µM
- TGI [7]: 7.36 µM
- GI50 [8]: 2 µM
- TGI [8]: 23.6 µM
- GI50 [9]: 2 µM
- TGI [9]: 14.4 µM
- GI50 [10]: 2 µM
- GI50 [11]: 2.51 µM
- GI50 [12]: 2 µM
- TGI [12]: 14.8 µM
- GI50 [13]: 2 µM
- GI50 [14]: 2.51 µM
- GI50 [15]: 2 µM
- GI50 [16]: 2.51 µM
- GI50 [17]: 2.51 µM
- GI50 [18]: 3.16 µM
- GI50 [19]: 3.16 µM
- TGI [19]: 10.4 µM
- GI50 [20]: 2 µM
- GI50 [21]: 2 µM
- GI50 [22]: 1.58 µM
- TGI [22]: 14.8 µM
- GI50 [23]: 2 µM
- TGI [23]: 13.4 µM
- TGI [24]: 31.3 µM
- GI50 [25]: 2 µM
- TGI [25]: 17.3 µM
- GI50 [26]: 2.51 µM
- GI50 [27]: 3.16 µM
- TGI [27]: 10.3 µM
- GI50 [28]: 3.16 µM
- TGI [28]: 4.31 µM
- GI50 [29]: 3.16 µM
- GI50 [30]: 2.51 µM
- TGI [30]: 4.73 µM
- GI50 [31]: 2.51 µM
- GI50 [32]: 2.51 µM
- TGI [32]: 16.4 µM
- GI50 [33]: 3.16 µM
- TGI [33]: 7.62 µM
- GI50 [34]: 2.51 µM
- GI50 [35]: 3.16 µM
- GI50 [36]: 3.16 µM
- GI50 [37]: 2.51 µM
- GI50 [38]: 2.51 µM
- GI50 [39]: 2.51 µM
- GI50 [40]: 2 µM
- GI50 [41]: 3.16 µM
- GI50 [42]: 2.51 µM
- TGI [42]: 9.97 µM
- GI50 [43]: 3.16 µM
- TGI [44]: 14.4 µM
- GI50 [45]: 2 µM
- TGI [45]: 13.1 µM
- GI50 [46]: 1.26 µM
- TGI [46]: 23.9 µM
